Data from paper PMC12334608 (Nature Communications, 2025).
Positions count from the first letter of the chain named.

Key:
ACOX-1.1(N437A) = biological target: T1, ACOX-1.1(N437A) (Caenorhabditis elegans, UniProt O62140, N437A); experiment: Enzyme-coupled kinetic assay, ACOX-1.1; type: biochemical, C. elegans
T1 sequence (O62140 1-674 N437A): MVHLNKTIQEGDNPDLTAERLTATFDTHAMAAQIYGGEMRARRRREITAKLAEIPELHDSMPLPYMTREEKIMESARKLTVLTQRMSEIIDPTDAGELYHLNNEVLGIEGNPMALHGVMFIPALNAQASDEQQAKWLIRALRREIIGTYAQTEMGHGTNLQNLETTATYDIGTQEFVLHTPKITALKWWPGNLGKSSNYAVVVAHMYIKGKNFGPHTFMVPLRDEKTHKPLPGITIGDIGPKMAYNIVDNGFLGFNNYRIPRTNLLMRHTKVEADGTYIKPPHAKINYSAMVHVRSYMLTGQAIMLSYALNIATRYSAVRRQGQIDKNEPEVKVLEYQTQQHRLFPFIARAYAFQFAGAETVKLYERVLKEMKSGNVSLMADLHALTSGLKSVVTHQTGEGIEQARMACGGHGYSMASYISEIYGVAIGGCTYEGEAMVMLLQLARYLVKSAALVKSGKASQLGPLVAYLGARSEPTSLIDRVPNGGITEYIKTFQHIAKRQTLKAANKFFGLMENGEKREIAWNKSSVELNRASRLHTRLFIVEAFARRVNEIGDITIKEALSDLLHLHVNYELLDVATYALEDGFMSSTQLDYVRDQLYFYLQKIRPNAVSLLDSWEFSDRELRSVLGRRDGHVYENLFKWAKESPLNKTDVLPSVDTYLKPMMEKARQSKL

apo ACOX-1.1 = biological target: T2, apo ACOX-1.1 (Caenorhabditis elegans, UniProt O62140); experiment: FAD and ATP dissociation constants by fluorescence polarization; type: binding, C. elegans; details: KD of ACOX-1.1 for ATP, 4 μM apo ACOX-1.1, 100 nM FAD; 95% CI: 6.1–27.5 μM
T2 sequence (O62140 1-674): T1 sequence (O62140 1-674 N437A) with A437N

ACOX-1.1(R536E) = experiment: Enzyme-coupled kinetic assay, ACOX-1.1; type: biochemical, C. elegans; details: 10 μM FAD, various ATP
Outline: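 Coupled H2O2 assay on a plate reader using the mutant enzyme (250 nM final). […] Peroxide was coupled through 4-aminoantipyrine (0.82 mM final), phenol (10.6 mM final) and peroxidase, read at 500 nm. Substrate was 25 µM lauroyl-CoA in 50 mM Tris-HCl pH 7.5, 150 mM NaCl, 10 mM MgCl2. Initial rate was taken over a 30 s window at 25–26 °C.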

ACOX-1.1(R295A) = biological target: T3, ACOX-1.1(R295A) (Caenorhabditis elegans, UniProt O62140, R295A); experiment: Enzyme-coupled kinetic assay, ACOX-1.1; type: biochemical, C. elegans
T3 sequence (O62140 1-674 R295A): T1 sequence (O62140 1-674 N437A) with R295A, A437N

ACOX-1.1 = biological target: T4, ACOX-1.1 (Caenorhabditis elegans, UniProt O62140); experiment: Analysis of enzyme activity; type: biochemical, C. elegans; details: 10 μM FAD, 350 μM ATP
T4 sequence (O62140 1-674): T1 sequence (O62140 1-674 N437A) with A437N

response of enzyme activity to ATP (ACOX-1.1(N437A)): did not respond to ATP
Kd (apo ACOX-1.1): 20.7 µM
response of enzyme activity to ATP (ACOX-1.1(R536E)): do not respond to ATP
response of enzyme activity to ATP (ACOX-1.1(R295A)): do not respond to ATP
effect on rate of product formation (HPLC) (ACOX-1.1): increases the rate of product formation
Compound: Nc1ncnc2c1ncn2[C@@H]1O[C@H](COP(=O)(O)OP(=O)(O)OP(=O)(O)O)[C@@H](O)[C@H]1O [ATP]
